Test results taken from ChEMBL document CHEMBL3046095, “Synthesis and antiviral activities of amide derivatives containing the alpha-aminophosphonate moiety” (J Agric Food Chem, 2008).
≈ marks a conversion by molar mass, not a printed value.

Assays:
Tobacco mosaic virus [1] = experiment: Antiviral activity against Tobacco mosaic virus (TMV) pre-treated with 500 ug/mL compound for 30 min followed by inoculation on left side of Nicotiana tabacum leaves assessed as virus inactivation effect measured 3 to 4 days post viral infection; format: functional
How it was run: (§1)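 Inactivation assay on N. tabacum leaves, with a solvent–virus mixture inoculated as control. Local lesion numbers were recorded 3–4 d after inoculation, three repetitions per compound. Inhibition % was derived from mean lesion counts relative to control.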

Tobacco mosaic virus [2] = experiment: Antiviral activity against Tobacco mosaic virus (TMV) inoculated on 500 ug/mL compound smeared Nicotiana tabacum leaves assessed as protective effect against viral infection measured 3 to 4 days post viral infection; format: functional
How it was run: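 Half-leaf assay on same-age growing Nicotiana tabacum leaves: compound solution smeared on left half, solvent on right half as control. After 12 h, leaves scattered with silicon carbide were brush-inoculated with TMV at 6 × 10^-3 mg/mL. Local lesions were counted 3–4 d post-inoculation, three repetitions. Inhibition % = (control mean lesions − treated mean lesions)/control mean lesions × 100.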

Tobacco mosaic virus [3] = experiment: Antiviral activity against Tobacco mosaic virus (TMV) inoculated on whole Nicotiana tabacum leaves followed by smearing with 500 ug/mL compound solution on left side of leaves assessed as viral infection curative effect measured 3 to 4 days post viral infection; format: functional
How it was run: (§2)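 Whole same-age growing N. tabacum leaves were dip-inoculated with TMV at 6 × 10^-3 mg/mL, then washed with water and dried. Compound solution was smeared on left half, solvent on right half as control. Local lesions were counted 3–4 d after inoculation, three repetitions per compound. Inhibition % = (control mean lesions − treated mean lesions)/control mean lesions × 100.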

Tobacco mosaic virus [4] = experiment: Antiviral activity against Tobacco mosaic virus (TMV) inoculated on whole Nicotiana tabacum leaves followed by smearing with 250 ug/mL compound solution on left side of leaves assessed as viral infection curative effect measured 3 to 4 days post viral infection; format: functional; how it was run: as §2
Tobacco mosaic virus [5] = experiment: Antiviral activity against Tobacco mosaic virus (TMV) inoculated on whole Nicotiana tabacum leaves followed by smearing with 125 ug/mL compound solution on left side of leaves assessed as viral infection curative effect measured 3 to 4 days post viral infection; format: functional; how it was run: as §2
Tobacco mosaic virus [6] = experiment: Antiviral activity against Tobacco mosaic virus (TMV) pre-treated with compound for 30 min followed by inoculation on left side of Nicotiana tabacum leaves assessed as virus inactivation effect measured 3 to 4 days post viral infection; format: functional, organism-based; how it was run: as §1
Tobacco mosaic virus [7] = experiment: Antiviral activity against Tobacco mosaic virus (TMV) pre-treated with 250 ug/mL compound for 30 min followed by inoculation on left side of Nicotiana tabacum leaves assessed as virus inactivation effect measured 3 to 4 days post viral infection; format: functional; how it was run: as §1
Tobacco mosaic virus [8] = experiment: Antiviral activity against Tobacco mosaic virus (TMV) pre-treated with 62.5 ug/mL compound for 30 min followed by inoculation on left side of Nicotiana tabacum leaves assessed as virus inactivation effect measured 3 to 4 days post viral infection; format: functional; how it was run: as §1
Tobacco mosaic virus [9] = experiment: Antiviral activity against Tobacco mosaic virus (TMV) inoculated on whole Nicotiana tabacum leaves followed by smearing with compound solution on left side of leaves assessed as viral infection curative effect measured 3 to 4 days post viral infection; format: functional, organism-based; how it was run: as §2
Tobacco mosaic virus [10] = experiment: Antiviral activity against Tobacco mosaic virus (TMV) pre-treated with 125 ug/mL compound for 30 min followed by inoculation on left side of Nicotiana tabacum leaves assessed as virus inactivation effect measured 3 to 4 days post viral infection; format: functional; how it was run: as §1

| Structure (SMILES) | Activity (Tobacco mosaic virus [1]) [%] | Activity (Tobacco mosaic virus [2]) [%] | Activity (Tobacco mosaic virus [3]) [%] | Activity (Tobacco mosaic virus [4]) [%] | Activity (Tobacco mosaic virus [5]) [%] | EC50 (Tobacco mosaic virus [6]) [mg/L] | Activity (Tobacco mosaic virus [7]) [%] | Activity (Tobacco mosaic virus [8]) [%] | EC50 (Tobacco mosaic virus [9]) [mg/L] | Activity (Tobacco mosaic virus [10]) [%] |
| --- | --- | --- | --- | --- | --- | --- | --- | --- | --- | --- |
| CCOP(=O)(OCC)C(NC(=O)c1ccccc1)c1ccccc1F (configuration not stated) [DIETHYL BENZAMIDO(2-FLUOROPHENYL)METHYLPHOSPHONATE] | 70 | 43.1 | 32.2 | – | – | – | – | – | – | – |
| CCOP(=O)(OCC)C(NC(=O)/C=C/c1ccccc1)c1ccccc1F (configuration not stated) | 51.5 | 39 | 22.4 | – | – | – | – | – | – | – |
| CCOP(=O)(OCC)C(NC(=O)c1cccc(F)c1)c1ccccc1F (configuration not stated) | 70.7 | 41 | 6.2 | – | – | – | – | – | – | – |
| CCOP(=O)(OCC)C(NC(=O)c1ccccc1)c1ccccc1 (configuration not stated) [DIETHYL BENZAMIDO(PHENYL)METHYLPHOSPHONATE] | 42.4 | 39.1 | 8.7 | – | – | – | – | – | – | – |
| CCOP(=O)(OCC)C(NC(=O)c1ccccc1F)c1ccccc1F (configuration not stated) | 80 | 50 | 20.8 | – | – | – | – | – | – | – |
| CNCC(=O)N[C@@H](CO)C(=O)N[C@H]1[C@H](O)[C@@H](O)[C@H](n2ccc(N)nc2=O)O[C@@H]1C(N)=O [NINGNANMYCIN] | 100 | 60.2 | 55.4 | 51 | 40.9 | 55.6 (≈ 125 µM) | 100 | 69 | 246 (≈ 555 µM) | 78.4 |
| CCOP(=O)(OCC)C(NC(=O)c1cccc(F)c1)c1ccccc1 (configuration not stated) [DIETHYL(3-FLUOROBENZAMIDO)(PHENYL)METHYLPHOSPHONATE] | 82.1 | 56 | 24.6 | – | – | – | – | – | – | – |
| CCOP(=O)(OCC)C(NC(=O)c1cc(OC)c(OC)c(OC)c1)c1ccccc1 (configuration not stated) [DIETHYL PHENYL(3,4,5-TRIMETHOXYBENZAMIDO)METHYLPHOSPHONATE] | 45.6 | 42 | 35.6 | – | – | – | – | – | – | – |
| CCOP(=O)(OCC)C(NC(=O)c1cc(OC)c(OC)c(OC)c1)c1ccccc1F (configuration not stated) | 33.7 | 41.2 | 17.1 | – | – | – | – | – | – | – |
| CCOP(=O)(OCC)C(NC(=O)c1ccccc1C(F)(F)F)c1ccccc1 (configuration not stated) [DIETHYL PHENYL(2-(TRIFLUOROMETHYL)BENZAMIDO)METHYLPHOSPHONATE] | 45.3 | 41.1 | 2.4 | – | – | – | – | – | – | – |
| CCOP(=O)(OCC)C(NC(=O)c1ccccc1C(F)(F)F)c1ccccc1F (configuration not stated) | 62.2 | 39.2 | 2.1 | – | – | – | – | – | – | – |
| CCCOP(=O)(OCCC)C(NC(=O)c1ccccc1C(F)(F)F)c1ccccc1 (configuration not stated) [DIPROPYL PHENYL(2-(TRIFLUOROMETHYL)BENZAMIDO)METHYLPHOSPHONATE] | 80 | 44 | 53.7 | 38 | 31.6 | 199 (≈ 449 µM) | 60 | 31.2 | 422 (≈ 952 µM) | 39.2 |
| CCCOP(=O)(OCCC)C(NC(=O)c1cc(OC)c(OC)c(OC)c1)c1ccccc1 (configuration not stated) [DIPROPYL PHENYL(3,4,5-TRIMETHOXYBENZAMIDO)METHYLPHOSPHONATE] | 83.4 | 58.8 | 55 | 50.6 | 40.9 | 210 (≈ 451 µM) | 61 | 28.8 | 250 (≈ 537 µM) | 30.3 |
| CCOP(=O)(OCC)C(NC(=O)c1ccccc1Cl)c1ccccc1 (configuration not stated) [DIETHYL(2-CHLOROBENZAMIDO)(PHENYL)METHYLPHOSPHONATE] | 90.6 | 58 | 19 | – | – | 60 (≈ 157 µM) | 82.2 | 59 | – | 60.9 |
| CCOP(=O)(OCC)C(NC(=O)c1ccccc1F)c1ccccc1 (configuration not stated) [DIETHYL(2-FLUOROBENZAMIDO)(PHENYL)METHYLPHOSPHONATE] | 78 | 42 | 53.6 | 49 | 34 | 119 (≈ 326 µM) | 70.9 | 36.7 | 256 (≈ 700 µM) | 47.2 |
| CCOP(=O)(OCC)C(NC(=O)c1ccccc1Cl)c1ccccc1F (configuration not stated) | 39 | 40.9 | 19.7 | – | – | – | – | – | – | – |
| CCOP(=O)(OCC)C(NC(=O)/C=C/c1ccccc1)c1ccccc1 (configuration not stated) [(E)-DIETHYL CINNAMAMIDO(PHENYL)METHYLPHOSPHONATE] | 88.2 | 58.7 | 50 | 39.9 | 32.3 | 65.2 (≈ 175 µM) | 79.9 | 49.1 | 439 (≈ 1180 µM) | 61.2 |
| CCCOP(=O)(OCCC)C(NC(=O)c1ccccc1)c1ccccc1 (configuration not stated) [DIPROPYL BENZAMIDO(PHENYL)METHYLPHOSPHONATE] | 78.9 | 49.9 | 42 | 23.9 | 14 | 279 (≈ 743 µM) | 51 | 10 | 560 (≈ 1490 µM) | 23 |
| CCOP(=O)(OCC)C(NC(=O)c1ccc(F)cc1)c1ccccc1 (configuration not stated) [DIETHYL(4-FLUOROBENZAMIDO)(PHENYL)METHYLPHOSPHONATE] | 99.1 | 65.7 | 19.2 | – | – | 54.8 (≈ 150 µM) | 100 | 70 | – | 76.1 |
| CCCOP(=O)(OCCC)C(NC(=O)c1cccc(F)c1)c1ccccc1 (configuration not stated) [DIPROPYL(3-FLUOROBENZAMIDO)(PHENYL)METHYLPHOSPHONATE] | 86.6 | 50.9 | 43 | 21 | 12.9 | 150 (≈ 381 µM) | 65 | 40.1 | 546 (≈ 1390 µM) | 46 |
